Assay outcomes (PubChem)
Compounds with a hit are over-represented: about 1.8% of the library has one in this group of screens.
PG9 binder: PG9 antibody binding by small molecule. TR-FRET gp120-PG9 antibody binding. inhibition, % at 6.7 µM. 0.43% of 360,000 active. AID 624416; in the data active means inhibition above about 8.5%
Rev-erbA mod: Rev-erb alpha (human) modulation | P20393 | Rev-erbα–FITC-DNA binding, fluorescence polarization, 90 min | activity, % at 10 µM | 0.79% of 370,000 active | AID 1259318;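 active means activity above about 14%, limit read from the data; passing the limit was not always enough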;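 further: 0% = DMSO wells with 35 nM protein and 100% = DMSO wells with 750 nM protein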
Tb MetRS inh: blocks T. brucei methionyl-tRNA synthetase activity | purified T. brucei MetRS, ATP depletion, Kinase-Glo luminescence | inhibition, % at 11.9 µM | 0.4% of 360,000 active;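 active means inhibition above a per-plate cutoff of the control wells' mean inhibition plus 3 SD, cut at about 5.5% in these data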;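 further: 0% = DMSO wells median and 100% = median of wells with control inhibitor compound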
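Dosing: 11.9 µM compound single dose, 0.9% DMSO; Assay system: purified T. brucei MetRS enzyme; Measured by: Kinase-Glo luciferase luminescence reporting remaining unconsumed ATP; Schedule: 15 min plus 2 h at 25 °C.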
Rin1-Abl PPI inh: blocks binding of human Rin1 to Abl. P00519+Q13671. TR-FRET Rin1/Abl binding, biochemical. 0.4% of 360,000 active. AID 588664. inhibition, % at 7.35 µM; in the data active means inhibition above about 5%, passing the limit was not always enough
Target sequence (P00519 whole entry, looked up): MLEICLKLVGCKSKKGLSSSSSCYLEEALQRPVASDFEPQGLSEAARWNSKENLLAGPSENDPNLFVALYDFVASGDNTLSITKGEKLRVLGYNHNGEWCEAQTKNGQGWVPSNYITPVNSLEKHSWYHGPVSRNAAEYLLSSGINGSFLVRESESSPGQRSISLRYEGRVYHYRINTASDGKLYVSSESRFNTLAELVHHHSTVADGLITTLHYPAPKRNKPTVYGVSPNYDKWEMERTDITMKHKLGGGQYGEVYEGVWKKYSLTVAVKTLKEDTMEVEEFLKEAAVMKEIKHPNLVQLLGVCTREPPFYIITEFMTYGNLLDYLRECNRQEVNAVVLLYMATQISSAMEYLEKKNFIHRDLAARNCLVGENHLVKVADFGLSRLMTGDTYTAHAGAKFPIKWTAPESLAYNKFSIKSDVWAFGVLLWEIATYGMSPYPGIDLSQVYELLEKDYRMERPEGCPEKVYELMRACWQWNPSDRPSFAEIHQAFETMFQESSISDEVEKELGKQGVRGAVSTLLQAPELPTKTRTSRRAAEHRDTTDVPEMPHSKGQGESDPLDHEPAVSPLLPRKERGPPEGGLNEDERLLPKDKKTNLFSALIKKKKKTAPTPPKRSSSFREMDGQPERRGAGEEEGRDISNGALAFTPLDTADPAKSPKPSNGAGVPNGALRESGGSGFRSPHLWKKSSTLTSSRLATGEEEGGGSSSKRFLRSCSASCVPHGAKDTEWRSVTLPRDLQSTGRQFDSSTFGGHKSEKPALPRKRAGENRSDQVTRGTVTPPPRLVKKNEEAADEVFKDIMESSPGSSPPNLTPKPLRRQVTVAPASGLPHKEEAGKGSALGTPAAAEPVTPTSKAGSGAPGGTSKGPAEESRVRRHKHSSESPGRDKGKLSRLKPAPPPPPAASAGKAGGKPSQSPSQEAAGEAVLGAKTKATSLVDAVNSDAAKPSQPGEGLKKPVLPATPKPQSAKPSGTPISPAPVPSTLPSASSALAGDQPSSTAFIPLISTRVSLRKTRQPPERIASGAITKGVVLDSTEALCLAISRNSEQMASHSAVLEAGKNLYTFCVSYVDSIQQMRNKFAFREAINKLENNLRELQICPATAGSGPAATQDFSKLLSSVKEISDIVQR
Target sequence (Q13671 whole entry, looked up): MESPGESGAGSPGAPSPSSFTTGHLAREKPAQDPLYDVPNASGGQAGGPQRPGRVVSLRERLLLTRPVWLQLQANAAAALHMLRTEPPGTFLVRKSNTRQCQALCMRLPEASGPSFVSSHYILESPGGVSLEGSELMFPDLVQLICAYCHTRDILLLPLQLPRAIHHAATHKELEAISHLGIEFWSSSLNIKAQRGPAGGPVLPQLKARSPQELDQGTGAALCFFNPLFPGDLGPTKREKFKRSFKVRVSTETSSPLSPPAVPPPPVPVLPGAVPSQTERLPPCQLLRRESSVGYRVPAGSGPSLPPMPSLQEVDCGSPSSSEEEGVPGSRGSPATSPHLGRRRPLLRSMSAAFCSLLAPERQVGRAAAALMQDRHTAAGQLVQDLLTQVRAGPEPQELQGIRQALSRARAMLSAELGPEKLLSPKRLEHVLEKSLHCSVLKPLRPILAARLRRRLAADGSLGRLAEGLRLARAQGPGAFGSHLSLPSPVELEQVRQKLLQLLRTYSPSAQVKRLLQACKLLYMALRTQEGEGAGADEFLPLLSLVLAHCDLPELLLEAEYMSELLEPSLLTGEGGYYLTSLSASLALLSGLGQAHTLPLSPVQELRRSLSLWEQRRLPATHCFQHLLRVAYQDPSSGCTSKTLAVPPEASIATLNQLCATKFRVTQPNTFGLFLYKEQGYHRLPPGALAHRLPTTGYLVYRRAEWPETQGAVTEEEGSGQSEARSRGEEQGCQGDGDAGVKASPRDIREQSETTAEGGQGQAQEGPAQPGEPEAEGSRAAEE
Rev-erbA confirm: confirmation of modulators of human Rev-erb alpha DNA binding; activation, % at 25 µM; shares compounds with Rev-erbA mod; 61% of 3,000 active; AID 1259319; Rev-erb alpha FITC-DNA binding, fluorescence polarization, 90 min;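 active means activation at or above a set limit, or at least 3 SD above the negative control mean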;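 further: 0% = 35 nM protein with DMSO and 100% = 750 nM protein high control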
RORg DNA counter: counter-screen for Rev-erb alpha modulators: RORgamma DNA binding; IC50, µM; shares compounds with Rev-erbA mod; purified RORgamma protein-FITC-DNA binding, fluorescence polarization; 8% of 910 active;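 active means Compounds whose fitted half-maximal concentration for disrupting protein-DNA binding is below 10 micromolar; the record names Rev-erb in its text, so the target is in doubt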
An asterisk follows results filed as active; i = inactive; x = no result shown.

SMILES	PG9 binder	Rev-erbA mod	Tb MetRS inh	Rin1-Abl PPI inh	Rev-erbA confirm	others
COc1ccc(C(=O)Nc2ccc(-c3ccc(NC(=O)c4ccc(OC)cc4)c(OC)c3)cc2OC)cc1	-0.1	28.8*	-0.1	1.5	5.0
Cc1nc(N2CCN(c3ccccn3)CC2)c2c(C)c(C(=O)Nc3ccc(Br)cc3C)sc2n1	1.1	40.2*	0.6	-2.8	-13.2
CN1C(=O)c2cccc(NCCCN3C(=O)c4ccccc4C3=O)c2C1=O	-1.0	46.2*	0.1	0.0	19.1*
Nc1ccc2c3c(cccc13)C(=O)N(c1ccccc1)C2=O	-4.7	91.7*	-0.7	-96.0	80.1*	RORg DNA counter=>40
COc1ccccc1-c1nc(SCC(=O)N(C)c2ccccc2)c2c(=O)n(C)c(=O)n(C)c2n1	-0.1	81.5*	-0.7	-3.0	46.1*	RORg DNA counter=>40
O=[N+]([O-])c1ccc2nc(SCc3cn4cccnc4n3)[nH]c2c1	0.1	-1.6	0.8	-3.0	x
Cc1ccc(C(=O)CSc2cnc3ccccc3n2)cc1C	2.5	29.8*	-0.9	-2.4	14.1
CCCCCn1c(SCC#N)nc2cc(C(=O)NCC3CCCO3)ccc2c1=O (configuration not stated)	68.0*	70.6*	-0.6	-4.4	37.8*
O=C(C(=O)N1CCN(C(=O)C2CCCC2)CC1)c1cccc(C(F)(F)F)c1	-0.6	-5.1	x	x	x
CCOC(=O)C1=C(C)N[C@@]2(O)c3ccccc3C(=O)[C@@]12O	0.8	1.5	1.1	3.0	x
COc1ccc(-c2cn(-c3ccc(C)cc3C)c(=S)[nH]2)cc1OC	0.6	23.1*	-0.5	0.7	-1.5
COc1ccc(-n2nnnc2SCC(=O)Nc2c(C)n[nH]c2C)cc1	1.9	-1.9	0.3	5.4	x
O=[N+]([O-])c1ccc(Oc2ccc(N=C=S)cc2)cc1	x	0.9	x	x	x
Cc1nn(C)c(C)c1NC(=O)CSc1nc(-c2ccccc2F)nc2c1cnn2-c1ccccc1	-0.8	41.7*	-0.4	-0.2	62.5*	RORg DNA counter=>40
CCSC1=C(C#N)C2(CCCCC2)C2=C(CC(C)(C)CC2=O)N1	-0.4	22.3*	-0.3	-0.8	2.3
COc1ccc2oc(C(=O)Nc3ccc(N4CCOCC4)cc3)c(C)c2c1	-0.8	-4.7	-0.4	-2.4	x
Cn1c(N)c(S(=O)(=O)N2CCN(C(=O)c3ccco3)CC2)c(=O)n(C)c1=O	-2.3	8.0	-1.1	0.3	x
CCOC(=O)C1Nc2ccccc2C2c3ccccc3CC12 (configuration not stated)	0.1	-0.3	-0.3	4.0	x
CCOC(=O)c1sc(=NC(=O)c2cc(OC)c(OC)c(OC)c2)n(C)c1C	28.2*	30.3*	-0.7	-0.1	-4.0
Cc1cccc(C)c1OCc1cc(C(=O)N2CCNC(=O)C2)no1	1.1	1.9	-0.3	1.6	x
COCCCNC(=O)c1cc(S(=O)(=O)NCCCN2CCCC2=O)ccc1Cl	-2.3	-10.9	-0.5	1.3	x
CCOc1ccccc1NC(=O)c1sc2nc(C)nc(N3CCOCC3)c2c1C	-0.5	40.8*	0.1	2.9	7.0
C(=C\c1ccccc1)/CSc1nnc(Cc2cccs2)n1-c1ccccc1	x	0.5	x	x	x
N#Cc1c(N2CCOCC2)nsc1-c1ccc(C(F)(F)F)cc1	4.7	22.1*	-0.2	-2.0	16.4
CN(C)C=Nc1ncc2c3ccccc3n(Cc3ccccc3)c2c1C#N	-3.0	34.4*	-0.3	-0.8	29.9*
SMILES	PG9 binder	Rev-erbA mod	Tb MetRS inh	Rin1-Abl PPI inh	Rev-erbA confirm	others
CCOc1ccccc1N=Cc1c(O)c2ccccc2oc1=O	2.1	36.5*	-0.3	-2.2	10.4
O=C(Nc1ccc(C(O)(C(F)(F)F)C(F)(F)F)cc1)c1c(F)cccc1F	x	-7.4	x	x	x
CCOP(=O)(OCC)C(Nc1cc(Cl)cc(Cl)c1)c1cccc(O)c1 (configuration not stated)	2.0	5.9	2.1	-2.2	x
COC(=O)c1ccccc1NC(=O)CSCC(=O)Nc1ccccc1	3.3	1.0	-1.9	3.4	x
COc1cc(OC)cc(C(=O)Nc2ccc(S(=O)(=O)Nc3ccccn3)cc2)c1	-2.2	24.6*	-0.5	3.7	16.9
CCN(CC)C(=O)CSc1nnc(-c2cccs2)o1	x	-3.0	x	x	x
